# hDAT+cocaine = changed hDAT dopamine uptake under cocaine IC80, either direction, primary screen, cocaine antagonist project, cell-based, LLC-PK1 hDAT, [14C]-dopamine uptake, MLSMR; Sodium-dependent dopamine transporter (Homo sapiens), Q01959; LLC-PK1 hDAT cells, [14C]-dopamine uptake with cocaine IC80; actives deviate in either direction; B-score at 10 µM; 110,000 tested, 1.3% active; AID 449768, 2010;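 active = Z score or B-score, a plate-position-corrected score, falls beyond the plate's 99.7% confidence bounds, in either direction; inactive = both scores lie inside the 99.7% bounds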;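 also: scored against the spread of the other compound wells on the same plate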
# Target sequence (Q01959 whole entry, looked up): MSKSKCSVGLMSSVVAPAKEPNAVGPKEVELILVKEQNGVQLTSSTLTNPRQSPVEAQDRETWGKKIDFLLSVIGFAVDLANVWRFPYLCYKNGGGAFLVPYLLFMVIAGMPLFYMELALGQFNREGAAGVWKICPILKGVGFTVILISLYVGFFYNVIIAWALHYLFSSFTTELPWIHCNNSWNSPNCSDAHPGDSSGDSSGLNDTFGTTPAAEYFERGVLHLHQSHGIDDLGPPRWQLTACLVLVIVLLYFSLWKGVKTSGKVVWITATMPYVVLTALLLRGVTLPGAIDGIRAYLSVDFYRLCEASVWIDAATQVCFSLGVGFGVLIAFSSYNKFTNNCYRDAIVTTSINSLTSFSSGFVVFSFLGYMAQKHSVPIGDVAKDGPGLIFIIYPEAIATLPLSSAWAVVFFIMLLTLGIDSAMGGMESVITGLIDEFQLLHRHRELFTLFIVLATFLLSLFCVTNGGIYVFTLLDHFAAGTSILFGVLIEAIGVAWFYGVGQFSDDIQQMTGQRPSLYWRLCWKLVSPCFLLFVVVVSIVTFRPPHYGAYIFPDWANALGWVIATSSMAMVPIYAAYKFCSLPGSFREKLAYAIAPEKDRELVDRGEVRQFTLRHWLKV
# WNV protease inh = inhibitors of WNV NS2B-NS3 protease, primary screen, biochemical, fluorogenic substrate | 65,000 tested, 0.18% active | z-score (test concentration not listed) | fluorogenic substrate Ex360/Em465; hits give low values; in the data active = z-score below about -3
# D1 allo mod = D1 CRE-luciferase signal change, two-sided – cell-based, HEK293 D1, dopamine EC30, D1 allosteric modulator project, primary screen | dopamine EC30 potentiation; actives deviate in either direction | B-score at 10 µM | 58,000 tested, 5.9% active | AID 641, 2007;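 active = luminescence count or its row- and column-corrected plate score outside the 99.7% band of the plate's sample wells, on either side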
# AP ELISA ortho = alternative complement pathway inhibitors, primary screen, biochemical, ELISA, human serum, orthogonally pooled compounds; 62,000 tested, 0.08% active; inhibition, % at 5 µM; AID 1235, 2008; LPS-coated ELISA, C3 deposition; tested in compound mixtures;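 active = inhibition above 30% in each of the two pooled mixtures holding the compound, so the lower value exceeds 30%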;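 also: 0% = serum in Mg-EGTA without compound and 100% = EDTA serum blank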
#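 Assay system: Human serum alternative complement pathway, C3 deposition on LPS-coated wells | Incubation: 1 h serum-compound exposure at 37 °C | Doses: 5 µM per compound in ten-compound mixtures | Read-out: Percent inhibition | Technique: ELISA with HRP anti-human C3 antibody, TMB substrate, absorbance 450 nm | Replication: Two pool placements per compound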
# D1 PAM confirm = D1 receptor positive allosteric modulators, retest, confirmation, cell-based, HEK293 D1, CRE-luciferase, duplicate. shares compounds with D1 allo mod. dopamine EC30 potentiation; hits give high values. luminescence at 10 µM. 2,200 tested, 88% active. AID 642, 2007;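 active = luminescence in either of two replicates above the same-plate mean plus 3 SD of the low-dose dopamine control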
# D1 ag no DA = D1 receptor agonism without dopamine, confirmation, mechanism study for D1 allosteric modulator project, cell-based, HEK293 D1, CRE-luciferase, secondary assay 1. shares compounds with D1 allo mod. luminescence, no dopamine; hits give high values. luminescence at 10 µM. 1,900 tested, 0.8% active. AID 646, 2007; in the data active = luminescence above about 3900
# Isoprot counter = counter-screen for D1 modulators: isoproterenol response in HEK293 cells | shares compounds with D1 allo mod | HEK293 D1 CRE-luciferase, isoproterenol EC30 counter-screen; hits give high values | luminescence at 10 µM | 2,200 tested, 63% active | AID 647;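 active = luminescence in either replicate above plate mean of wells with a partly effective reference agonist dose plus 3 SD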;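 also: isoproterenol raises cAMP through native beta-adrenoceptor Gs so signal bypasses D1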
# * marks the source's active call; other numbers are inactive results; · = no result given. Shown is part of a subset that was picked to be rich in hits.
SMILES,hDAT+cocaine,WNV protease inh,D1 allo mod,AP ELISA ortho,D1 PAM confirm,D1 ag no DA,Isoprot counter
Cc1c(C(=O)c2no[n+]([O-])c2C(=O)c2cnn(C)c2C)cnn1C,0.021,-0.55,0.2,5,·,·,·
Cc1ccc(CCNc2ccccc2C)cn1,-0.46,·,·,·,·,·,·
COc1ccccc1-c1nnc2n1N=C(C(C)(C)C)CS2,1.3,-1,4*,1,10640*,1636,2656
CCCCC(SCC(=O)Nc1ccccc1)C(=O)O (stereo unspecified),-0.46,-0.05,0.015,-1,·,·,·
Cc1cc(C(=O)Nc2ccc(C(=O)O)cc2)c(-c2ccccc2)o1,-0.06,0.1,2.5*,12,7724*,1596,3056*
Cc1cc2n(n1)C(c1cn(-c3ccccc3)nc1C)Nc1c(C)cccc1-2 (stereo unspecified),-0.13,·,·,·,·,·,·
Cc1cccc(-c2c3c(=O)n(C)c(=O)n(C)c3c3cccnn23)c1,0.4,-0.6,22*,16,23480*,1672,4468*
CCC(C)Nc1nc2c(c(=O)[nH]c(=O)n2C)n1CCC(C)C (stereo unspecified),0.32,1.1,17*,-8,18228*,1632,6624*
Cc1ccc(Cn2c(C(C)Nc3nc(C)cs3)nc3cc(Cl)c(Cl)cc32)cc1 (stereo unspecified),-0.44,·,·,·,·,·,·
CCOc1ccccc1-n1c(SCC(=O)Nc2ccc(CC)cc2)nc2n[nH]c(C)c2c1=N,0.21,-0.83,2*,·,7472,1852,2672
O=C(C1CCN(S(=O)(=O)c2cccc3cccnc23)CC1)N1CCn2c1nc1ccccc12,·,1.1,4.9*,16,12004*,2024,3540*
CCCCc1nc2sc3c(c2c(=O)[nH]1)CCC3,0.44,0.11,0.95,·,·,·,·
COC(=O)[C@@]1(Cc2ccc(OC)cc2)[C@H]2c3cc(C(=O)N4CCCC4)n(C[C@H](O)CO)c3C[C@H]2CN1C(=O)c1ccccc1,-0.83,·,·,·,·,·,·
CCN(CC)S(=O)(=O)c1cccc(-c2nnc(SCCOc3ccccc3)o2)c1,0.28,2,14*,-7,5768,1568,2704
C/C(Cl)=C/Cn1c(SCc2ccc(Cl)cc2)nc2c1c(=O)[nH]c(=O)n2C,0.62,-0.47,8.8*,10,10156*,1472,3628*
CCc1nc(NC(C)C)c2oc3ccccc3c2n1,-0.35,0.03,22*,11,7576*,·,2728*
CCSc1nc2cc(OC)c(OC)cc2c(=O)n1CC,-0.0074,0.86,11*,13,13604*,1368,3820*
CCCCCc1cc(=O)oc2c(C(CCN(CC)CC)c3cc(OC)c(OC)c(OC)c3)c(OC)cc(OC)c12 (stereo unspecified),-0.26,·,·,·,·,·,·
CCSc1nc2c(c(=O)[nH]c(=O)n2C)n1C/C=C(/C)Cl,-0.041,-0.65,14*,-29,19268*,1408,6604*
CC1=C(C(=O)Nc2ccccc2)C(c2ccc(C)cc2)N=C(Nc2nc3ccccc3o2)N1 (stereo unspecified),-0.69,·,·,·,·,·,·
COc1cc2c(cc1OC)C1=C(C#N)CCC(=O)N1CC2,0.6,-0.7,13*,·,16416*,1868,9696*
COc1ccc(NC(=O)CSc2nc3ccccc3c(=O)n2-c2ccc3c(c2)OCO3)c(OC)c1,-0.1,-1.4,3.9*,5,8076*,1568,3720*
O=C(O)c1ccc2noc(-c3ccccc3)c2c1,1.2,-0.9,3*,7,6504,1520,2716
O=C(NCc1cc(C(F)(F)F)cc(C(F)(F)F)c1)C1CC(c2ccc(C(F)(F)F)cc2)=NO1 (stereo unspecified),-0.43,·,·,·,·,·,·
c1ccc(Nc2nc3ccccc3n3cnnc23)cc1,0.017,0.88,4.2*,-1,15712*,1616,3056
SMILES,hDAT+cocaine,WNV protease inh,D1 allo mod,AP ELISA ortho,D1 PAM confirm,D1 ag no DA,Isoprot counter
Cc1ccc(-c2cc(-c3ccc(Cl)cc3)c(C#N)c(N)n2)o1,0.12,-0.2,4.1,10,·,·,·
CC(=O)c1sc2nc(-c3cccs3)cc(C(F)(F)F)c2c1N,-0.49,1,5.9*,18,12244*,1624,3268*
O=c1[nH]c2ccsc2c(=O)n1-c1ccc(F)c(Cl)c1,0.17,-0.95,8.3*,2,14224*,1628,4320*
CC(Cc1ccccc1)C(=O)N(C)Cc1cccnc1 (stereo unspecified),0.094,·,·,·,·,·,·
COc1cc2c(cc1OC)C(C(=O)NCCN1CCOCC1)C1c3ccccc3CCN1C2=O (stereo unspecified),0.97,0.2,-0.15,13,·,·,·
COc1ccc(N(C(=O)c2ccccc2OC(C)=O)C(C)C2CC2)cc1 (stereo unspecified),0.27,·,·,·,·,·,·
O=C(CSc1nnnn1-c1ccc2c(c1)OCO2)NCc1ccccc1,-0.13,-0.11,-0.46,3,·,·,·
CCOC(=O)c1cccc(NC(=O)CCc2nc(-c3ccccc3F)no2)c1,-1.9,-0.64,3*,9,7612,2088,2424
Cc1ccc(S(=O)(=O)c2nc(-c3ccco3)oc2SCC(=O)NCC2CCCO2)cc1 (stereo unspecified),-0.16,-0.26,0.96,0,·,·,·
O=c1c2c(C(F)(F)F)cc(C(F)(F)F)nc2[nH]n1-c1ccccc1,-2.4,·,·,·,·,·,·
COc1cccc(-n2nnnc2SCC(=O)c2cc(OC)ccc2OC)c1,-0.18,0.13,4.2*,7,4344,1632,3224
CCOc1ccc(C(=O)Nc2nnc(C)s2)cc1OCC,-0.11,0.22,5.9*,11,13964*,·,3272*
COc1cccc(C(c2sc3ncnn3c2O)N2CCN(C(=O)c3ccco3)CC2)c1 (stereo unspecified),-1.1,0.12,-0.22,1,·,·,·
CC(C)Cn1c(SCC#N)nc2ccccc2c1=O,-0.89,-0.52,8.6*,7,15244*,1668,4324*
Cc1ccc(Cn2c(C3CCCN3c3nc(-c4ccc(F)cc4)cs3)nc3cc(C(F)(F)F)ccc32)cc1 (stereo unspecified),-0.026,·,·,·,·,·,·
COC(=O)c1ccccc1NC(=O)c1ccco1,1,-0.9,4.4*,27,11880*,1664,3404*
c1coc(-c2nc3ccccc3nc2-c2ccco2)c1,0.36,1.5,6.7*,14,14092*,·,4012*
O=C(O)c1[nH]c2ccc(Cl)cc2c1CC(=O)N1CCN(C(=O)c2ccco2)CC1,-0.64,0.19,-0.028,-6,·,·,·
CCN(CCNC(=O)CN(C)S(=O)(=O)c1cccc2nsnc12)c1ccccc1,1.2,·,·,·,·,·,·
COc1ccc(-c2cc(OC)c3c(C)oc(C)c3c(=O)c2)cc1OC,0.93,2.8,3.8*,-20,12580*,1500,3976*
CCCCCSc1nnc2c(n1)OC(c1cccn1C)N(C(C)=O)c1ccccc1-2 (stereo unspecified),-0.15,-0.57,2.7*,3,5252,1472,2524
CNc1nc(C)c(C#N)c(-c2ccccc2)c1C(C)=O,-0.52,-0.38,5.8*,7,12136*,1680,2928
CCn1cc(C(=O)N2CCCc3ccccc32)c2cc(OC)c(OC)cc2c1=O,·,0.37,0.18,18,·,·,·

# From PubChem
